Experimental data from different studies.
Compare with care: the assays were run in different laboratories.

| Structure (SMILES) | test system | setting | measurement | value |
| --- | --- | --- | --- | --- |
| CC(C)(Nc1nc(-c2ccccn2)nc2ccccc12)c1ccccn1 | female BALB/c mouse, plasma | intravenous, 1 mg/kg, 15 min | concentration | 963 ng/mL |
| CS(=O)(=O)CCC#N | human, plasma | oral, 300 mg, single dose, fasted | MRT | 30.5 h |
| CC(C)Oc1cccc(-c2cnc(N3CCC(C(N)=O)CC3)s2)c1 | male Swiss mouse, brain | oral, 30 mg/kg, 1 h, single dose | concentration | 207 ng/g |
| O=c1nc(N2CCN(CC3CCCCC3)CC2)sc2c([N+](=O)[O-])cc(C(F)(F)F)cc12 | CD-1 mouse, lung | oral, 100 mg/kg, 15 min | concentration | 431 ng/mL |
| CC(C)CN(C[C@@H](O)[C@H](Cc1ccccc1)NC(=O)O[C@H]1CO[C@H]2OCC[C@H]21)S(=O)(=O)c1ccc(N)cc1 | BALB/c mouse, plasma | intravenous, 25 mg/kg, 12 h | concentration | 31.4 ng/mL |
| CC(C)(C)c1ccc(O)c(CN(Cc2cc(C(C)(C)C)ccc2O)C2CCC(NC(N)=O)CC2)c1 (stereo not shown) | male C57BL/6 mouse, brain | intraperitoneal, 10 mg/kg, single dose | half-life | 7.08 h |
| CC(C)(O)c1ccccc1-c1ccc2[nH]c(/C=C/c3ccc(C(F)(F)F)cc3)nc2c1 | male human, plasma | oral, 60 mg, single dose, fasted, healthy volunteers | MRT | 91.4 h |
| O=C(O)C1CCN(c2ncc(-c3ccc4c(c3)OCCCO4)s2)CC1 | male Swiss mouse, plasma | oral, 30 mg/kg, 24 h, single dose | concentration | 1570 ng/mL |
| c1ccc(-c2nc(N3CCC(c4ccccn4)C3)c3ccccc3n2)nc1 (stereo not shown) | female BALB/c mouse, plasma | oral, 50 mg/kg, 1 h | concentration | 2940 ng/mL |
| c1cnc2ccc(Nc3nc(NC4CC4)c4nc[nH]c4n3)cc2c1 | human, plasma | oral, 50 mg/m², patients | MRT(0-t) | 6.4 h |
